Calls of active or inactive are those of the source. No cut-off for these calls is given here. Where a SMILES comes first, the peptide text is derived from it. The star is where a group is joined. Ethyl(2-stearoyloxy) = CCCCCCCCCCCCCCCCCC(=O)OCC*; Ethyl(2-palmitoyloxy) = CCCCCCCCCCCCCCCC(=O)OCC*
Key:
[1] = Stability in rat plasma assessed as half life at 150 ug/l measured up to 60 mins by HPLC analysis; format: ADME, cell-free
How it was run: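 Peptide from a 20 mg/L water stock incubated in 25% rat serum (v/v) in PBS pH 7.4 at a final 150 μg/L, 37 °C. Samples taken at 0-60 min and quenched with MeCN plus 15% TCA, held overnight at 4 °C, then centrifuged. Remaining peptide measured by C18 RP-HPLC peak area at 210 nm relative to t=0. Run in triplicate.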

[2] = target: Gap junction alpha-1 protein (Homo sapiens) (UniProt P17302); test: Inhibition of Cx43 in hypoxic-acidic ion-shifted ringers solution-induced human cerebral microvascular endothelial cell model of ischaemic injury assessed as ATP release at 10 uM measured after 2 hrs by luciferin-luciferase based luminescence assay relative to control; parameters: scale not given: the % may be the effect or the level left
How it was run: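 hCMVEC (passages 8-17) seeded at 2 x 10^6/well on collagen-I (1 µg/cm²) and grown 48 h to a confluent monolayer. Washed in NR, then exposed 2 h in HAIR (pH 6.6, N₂-bubbled, low Ca²⁺, K-gluconate/NMDG) containing peptide at 10 µM. Supernatant diluted 1:10 in firefly luciferase mix and read at 560 nm against an ATP standard (0-50 nM). Expressed as % of HAIR-only, mean of n=3.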

Chain of Gap junction alpha-1 protein (Homo sapiens) (P17302 whole entry): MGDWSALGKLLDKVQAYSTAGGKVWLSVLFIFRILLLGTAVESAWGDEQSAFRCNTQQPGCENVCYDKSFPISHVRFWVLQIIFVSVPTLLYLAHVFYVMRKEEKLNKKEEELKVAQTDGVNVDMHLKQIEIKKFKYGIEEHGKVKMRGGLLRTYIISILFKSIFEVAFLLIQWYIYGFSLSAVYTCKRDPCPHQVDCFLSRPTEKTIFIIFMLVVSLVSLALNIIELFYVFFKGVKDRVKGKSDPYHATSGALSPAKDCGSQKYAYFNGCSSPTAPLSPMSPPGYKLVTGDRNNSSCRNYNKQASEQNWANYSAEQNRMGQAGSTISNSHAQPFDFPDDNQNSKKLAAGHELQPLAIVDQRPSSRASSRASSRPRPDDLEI

half-life at 150 ug/l [1]	SMILES	Activity [2]
5 min	CC(C)C[C@H](NC(=O)[C@H](Cc1ccccc1)NC(=O)[C@H](CS)NC(=O)[C@H](CC(=O)O)NC(=O)[C@@H](N)C(C)C)C(=O)N[C@@H](CO)C(=O)N[C@@H](CCCNC(=N)N)C(=O)N1CCC[C@H]1C(=O)N[C@H](C(=O)N[C@@H](CCC(=O)O)C(=O)N[C@@H](CCCCN)C(=O)N[C@H](C(=O)O)[C@@H](C)O)[C@@H](C)O (H-VDCFLSRPTEKT-OH)	53.8%
	CCCCCCCCCCCCCCCC(=O)OCCSC[C@H](NC(=O)[C@@H](NC(=O)[C@@H]1CCCN1C(=O)[C@H](CCCNC(=N)N)NC(=O)[C@H](CO)NC(=O)[C@H](CC(C)C)NC(=O)[C@H](Cc1ccccc1)NC(=O)[C@H](CS)NC(=O)[C@H](CC(=O)O)NC(=O)[C@@H](N)C(C)C)[C@@H](C)O)C(=O)N[C@@H](CCCCN)C(=O)N[C@H](C(=O)O)[C@@H](C)O (H-VDCFLSRPTC(Ethyl(2-palmitoyloxy))KT-OH)	114%
	CCCCCCCCCCCCCCCCCC(=O)OCCSC[C@H](NC(=O)[C@H](CC(C)C)NC(=O)[C@H](Cc1ccccc1)NC(=O)[C@H](CS)NC(=O)[C@H](CC(=O)O)NC(=O)[C@@H](N)C(C)C)C(=O)N[C@@H](CCCNC(=N)N)C(=O)N1CCC[C@H]1C(=O)N[C@H](C(=O)N[C@@H](CCC(=O)O)C(=O)N[C@@H](CCCCN)C(=O)N[C@H](C(=O)O)[C@@H](C)O)[C@@H](C)O (H-VDCFLC(Ethyl(2-stearoyloxy))RPTEKT-OH)	inactive
